Experimental data reported in ChEMBL document CHEMBL1134462, “Toward a rational design of peptide inhibitors of ribonucleotide reductase: structure-function and modeling studies” (J Med Chem, 2001).
Non-standard residues stand in square brackets, D forms with d. Residues, ends and D or L forms follow the SMILES beside them. aThr = C[C@H](O)[C@H](N)C(=O)O

Assay: Relative binding affinity evaluated against mouse Ribonucleotide Reductase (RR)
In short: (§1)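 Competition of free ligand with column-bound FTLDADF (Sepharose mixed ~60:40 with underivatized Sepharose) for mouse R1. mR1 (4.4 μM) premixed with ligand (typically 100 μM) in 50 mM Tris pH 8.5, 10 mM DTT, 100 μM dTTP, held 30 min on spin column, then centrifuged. Eluted R1 measured by Bradford assay, duplicates; Kd derived from elution versus no-ligand control, expressed relative to AcFTLDADF standard.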

| Relative Ki | SMILES |
| --- | --- |
| 3.2 | CC(=O)N[C@@H](Cc1ccccc1)C(=O)N[C@H](C(=O)N[C@@H](CC(C)C)C(=O)N[C@@H](CC(=O)O)C(=O)N[C@@H](C)C(=O)N[C@@H](CC(=O)O)C(=O)N[C@@H](Cc1ccc(Cl)cc1)C(=O)O)[C@H](C)O |
| > 35 | CC(=O)N[C@@H](Cc1ccccc1)C(=O)N[C@H](C(=O)N[C@@H](CC(C)C)C(=O)N[C@@H](CC(=O)O)C(=O)N[C@@H](C)C(=O)N[C@@H](CC(=O)O)C(=O)N[C@@H](Cc1ccccc1)C(=O)N[C@@H](C)C(=O)N[C@@H](C)C(=O)O)[C@H](C)O (Ac-F[aThr]LDADFAA-OH) |
| > 20 | CC(=O)N[C@@H](Cc1ccccc1)C(=O)N[C@H](C(=O)N[C@@H](CC(C)C)C(=O)N[C@@H](CC(=O)O)C(=O)N[C@@H](C)C(=O)N[C@@H](CC(=O)O)C(=O)N[C@@H](Cc1c[nH]cn1)C(=O)O)[C@H](C)O |
| 1 | CC(=O)N[C@@H](Cc1ccccc1)C(=O)N[C@H](C(=O)N[C@@H](CC(C)C)C(=O)N[C@@H](CC(=O)O)C(=O)N[C@@H](C)C(=O)N[C@@H](CC(=O)O)C(=O)N[C@@H](Cc1ccccc1)C(=O)O)[C@H](C)O |
| > 40 | CC(C)C[C@H](NC(=O)[C@@H](NC(=O)[C@@H](N)Cc1ccccc1)[C@H](C)O)C(=O)N[C@@H](CC(=O)O)C(=O)N[C@@H](C)C(=O)N[C@@H](CC(=O)O)C(=O)N[C@@H](Cc1ccccc1)C(=O)O (H-F[aThr]LDADF-OH) |
| 15 | CC(=O)N[C@@H](Cc1ccc(O)cc1)C(=O)N[C@H](C(=O)N[C@@H](CC(C)C)C(=O)N[C@@H](CC(=O)O)C(=O)N[C@@H](C)C(=O)N[C@@H](CC(=O)O)C(=O)N[C@@H](Cc1ccccc1)C(=O)O)[C@H](C)O |
| > 35 | CC(=O)N[C@@H](Cc1ccccc1)C(=O)N[C@H](C(=O)N[C@@H](CC(C)C)C(=O)N[C@@H](CC(=O)O)C(=O)N[C@@H](C)C(=O)N[C@@H](CC(=O)O)C(=O)N[C@@H](CC(C)C)C(=O)O)[C@H](C)O (Ac-F[aThr]LDADL-OH) |

Assay: Relative dissociation constant evaluated against mouse Ribonucleotide Reductase (RR)
In short: as §1

| Relative Kd | SMILES |
| --- | --- |
| 24 | CC(=O)N[C@@H](Cc1ccccc1)C(=O)N[C@H](C(=O)N[C@@H](CC(C)C)C(=O)N[C@@H](CC(=O)O)C(=O)N[C@@H](C)C(=O)N[C@@H](CC(=O)O)C(=O)N[C@H](C(=O)O)c1ccccc1)[C@H](C)O |
| 1.9 | CC(C)C[C@H](NC(=O)[C@@H](NC(=O)[C@H](Cc1ccccc1)NC(=O)c1ccccc1)[C@H](C)O)C(=O)N[C@@H](CC(=O)O)C(=O)N[C@@H](C)C(=O)N[C@@H](CC(=O)O)C(=O)N[C@@H](Cc1ccccc1)C(=O)O |
| 3.1 | CC(=O)N[C@@H](Cc1ccccc1)C(=O)N[C@H](C(=O)N[C@@H](CC(C)C)C(=O)N[C@@H](CC(=O)O)C(=O)N[C@@H](C)C(=O)N[C@@H](CC(=O)O)C(=O)N[C@@H](Cc1ccc(Cl)cc1)C(=O)O)[C@H](C)O |
| 8.6 | CC(=O)N[C@@H](Cc1ccccc1)C(=O)N[C@H](C(=O)N[C@@H](CC(C)C)C(=O)N[C@@H](CC(=O)O)C(=O)N[C@@H](C)C(=O)N[C@@H](CC(=O)O)C(=O)N[C@H](Cc1ccccc1)C(=O)O)[C@H](C)O |
| 10 | CC(=O)N[C@@H](Cc1ccccc1)C(=O)N[C@H](C(=O)N[C@@H](CC(C)C)C(=O)N[C@@H](CC(=O)O)C(=O)N[C@@H](C)C(=O)N[C@@H](CC(=O)O)C(=O)N[C@@H](Cc1c[nH]c2ccccc12)C(=O)O)[C@H](C)O |
| > 30 | CC(=O)N[C@H](C(=O)N[C@H](C(=O)N[C@@H](CC(C)C)C(=O)N[C@@H](CC(=O)O)C(=O)N[C@@H](C)C(=O)N[C@@H](CC(=O)O)C(=O)N[C@@H](Cc1ccccc1)C(=O)O)[C@H](C)O)C(C)C |
| > 30 | CC(=O)N[C@@H](CC(C)C)C(=O)N[C@H](C(=O)N[C@@H](CC(C)C)C(=O)N[C@@H](CC(=O)O)C(=O)N[C@@H](C)C(=O)N[C@@H](CC(=O)O)C(=O)N[C@@H](Cc1ccccc1)C(=O)O)[C@H](C)O (Ac-L[aThr]LDADF-OH) |
| 23 | CC(=O)N[C@@H](Cc1ccccc1)C(=O)N[C@H](C(=O)N[C@@H](CC(C)C)C(=O)N[C@@H](CC(=O)O)C(=O)N[C@@H](C)C(=O)N[C@@H](CC(=O)O)C(=O)N[C@@H](Cc1ccc(N)cc1)C(=O)O)[C@H](C)O |
| 16 | COc1ccc(C[C@H](NC(=O)[C@H](CC(=O)O)NC(=O)[C@H](C)NC(=O)[C@H](CC(=O)O)NC(=O)[C@H](CC(C)C)NC(=O)[C@@H](NC(=O)[C@H](Cc2ccccc2)NC(C)=O)[C@H](C)O)C(=O)O)cc1 |
| 6.3 | CC(=O)N[C@@H](Cc1ccccc1)C(=O)N[C@H](C(=O)N[C@@H](CC(C)C)C(=O)N[C@@H](CC(=O)O)C(=O)N[C@@H](C)C(=O)N[C@@H](CC(=O)O)C(=O)N[C@@H](Cc1cccc(O)c1)C(=O)O)[C@H](C)O |
| 8.2 | COc1cccc(C[C@H](NC(=O)[C@H](CC(=O)O)NC(=O)[C@H](C)NC(=O)[C@H](CC(=O)O)NC(=O)[C@H](CC(C)C)NC(=O)[C@@H](NC(=O)[C@H](Cc2ccccc2)NC(C)=O)[C@H](C)O)C(=O)O)c1 |
| 0.8 | COc1ccc(CC(=O)N[C@@H](Cc2ccccc2)C(=O)N[C@H](C(=O)N[C@@H](CC(C)C)C(=O)N[C@@H](CC(=O)O)C(=O)N[C@@H](C)C(=O)N[C@@H](CC(=O)O)C(=O)N[C@@H](Cc2ccccc2)C(=O)O)[C@H](C)O)cc1 |
| 6.6 | CC(=O)N[C@H](C(=O)N[C@H](C(=O)N[C@@H](CC(C)C)C(=O)N[C@@H](CC(=O)O)C(=O)N[C@@H](C)C(=O)N[C@@H](CC(=O)O)C(=O)N[C@@H](Cc1ccccc1)C(=O)O)[C@H](C)O)c1ccccc1 |
| > 30 | CC(=O)N[C@@H](Cc1ccccc1)C(=O)N[C@H](C(=O)N[C@@H](CC(C)C)C(=O)N[C@@H](CC(=O)O)C(=O)N[C@@H](C)C(=O)N[C@@H](CC(=O)O)C(=O)N[C@@H](Cc1ccccc1)C(N)=O)[C@H](C)O |
| 0.6 | CC(C)C[C@H](NC(=O)[C@@H](NC(=O)[C@H](Cc1ccccc1)NC(=O)c1ccnc(-c2cc(C(=O)O)ccn2)c1)[C@H](C)O)C(=O)N[C@@H](CC(=O)O)C(=O)N[C@@H](C)C(=O)N[C@@H](CC(=O)O)C(=O)N[C@@H](Cc1ccccc1)C(=O)O |
| 16 | CC(=O)N[C@@H](Cc1ccccc1)C(=O)N[C@H](C(=O)N[C@@H](CC(C)C)C(=O)N[C@@H](CC(=O)O)C(=O)N[C@@H](C)C(=O)N[C@@H](CC(=O)O)C(=O)N[C@@H](Cc1c(F)c(F)c(F)c(F)c1F)C(=O)O)[C@H](C)O |
| 0.8 | CC(C)C[C@H](NC(=O)[C@@H](NC(=O)[C@H](Cc1ccccc1)NC(=O)Cc1ccccc1)[C@H](C)O)C(=O)N[C@@H](CC(=O)O)C(=O)N[C@@H](C)C(=O)N[C@@H](CC(=O)O)C(=O)N[C@@H](Cc1ccccc1)C(=O)O |

| Relative Kd | SMILES |
| --- | --- |
| > 30 | CC(=O)N[C@@H](Cc1ccccc1)C(=O)N[C@H](C(=O)N[C@@H](CC(C)C)C(=O)N[C@@H](CC(=O)O)C(=O)N[C@@H](C)C(=O)N[C@@H](CC(=O)O)C(=O)N[C@@H](CCC(N)=O)C(=O)O)[C@H](C)O |
| 1 | CCCC(=O)N[C@@H](Cc1ccccc1)C(=O)N[C@H](C(=O)N[C@@H](CC(C)C)C(=O)N[C@@H](CC(=O)O)C(=O)N[C@@H](C)C(=O)N[C@@H](CC(=O)O)C(=O)N[C@@H](Cc1ccccc1)C(=O)O)[C@H](C)O |
| > 30 | CC(=O)N[C@@H](C)C(=O)N[C@H](C(=O)N[C@@H](CC(C)C)C(=O)N[C@@H](CC(=O)O)C(=O)N[C@@H](C)C(=O)N[C@@H](CC(=O)O)C(=O)N[C@@H](Cc1ccccc1)C(=O)O)[C@H](C)O |
| 6.3 | CCC(=O)N[C@@H](Cc1ccccc1)C(=O)N[C@H](C(=O)N[C@@H](CC(C)C)C(=O)N[C@@H](CC(=O)O)C(=O)N[C@@H](C)C(=O)N[C@@H](CC(=O)O)C(=O)N[C@@H](Cc1ccccc1)C(=O)O)[C@H](C)O |
| 29 | CC(=O)N[C@@H](Cc1ccccc1)C(=O)N[C@H](C(=O)N[C@@H](CC(C)C)C(=O)N[C@@H](CC(=O)O)C(=O)N[C@@H](C)C(=O)N[C@@H](CC(=O)O)C(=O)N[C@@H](Cc1c[nH]cn1)C(=O)O)[C@H](C)O |
| 1 | CC(=O)N[C@@H](Cc1ccccc1)C(=O)N[C@H](C(=O)N[C@@H](CC(C)C)C(=O)N[C@@H](CC(=O)O)C(=O)N[C@@H](C)C(=O)N[C@@H](CC(=O)O)C(=O)N[C@@H](Cc1ccccc1)C(=O)O)[C@H](C)O |
| > 30 | COc1ccccc1C[C@H](NC(=O)[C@H](CC(=O)O)NC(=O)[C@H](C)NC(=O)[C@H](CC(=O)O)NC(=O)[C@H](CC(C)C)NC(=O)[C@@H](NC(=O)[C@H](Cc1ccccc1)NC(C)=O)[C@H](C)O)C(=O)O |
| 2.4 | CC(C)C[C@H](NC(=O)[C@@H](NC(=O)[C@H](Cc1ccccc1)NC=O)[C@H](C)O)C(=O)N[C@@H](CC(=O)O)C(=O)N[C@@H](C)C(=O)N[C@@H](CC(=O)O)C(=O)N[C@@H](Cc1ccccc1)C(=O)O |
| > 30 | CC(=O)N[C@@H](Cc1ccccc1)C(=O)N[C@H](C(=O)N[C@@H](CC(C)C)C(=O)N[C@@H](CC(=O)O)C(=O)N[C@@H](C)C(=O)N[C@@H](CC(=O)O)C(=O)N[C@@H](Cc1ccc([N+](=O)[O-])cc1)C(=O)O)[C@H](C)O |
| 24 | CC(=O)N[C@@H](Cc1ccccc1)C(=O)N[C@H](C(=O)N[C@@H](CC(C)C)C(=O)N[C@@H](CC(=O)O)C(=O)N[C@@H](C)C(=O)N[C@@H](CC(=O)O)C(=O)N[C@@H](Cc1ccc(O)cc1)C(=O)O)[C@H](C)O |
| 2 | CC(=O)N[C@@H](Cc1ccccc1)C(=O)N[C@H](C(=O)N[C@@H](CC(C)C)C(=O)N[C@@H](CC(=O)O)C(=O)N[C@@H](C)C(=O)N[C@@H](CC(=O)O)C(=O)N[C@@H](Cc1ccccc1F)C(=O)O)[C@H](C)O |
| 4.7 | CC(=O)N[C@@H](Cc1ccccc1)C(=O)N[C@H](C(=O)N[C@@H](CC(C)C)C(=O)N[C@@H](CC(=O)O)C(=O)N[C@@H](C)C(=O)N[C@@H](CC(=O)O)C(=O)N[C@@H](Cc1ccc(C)cc1)C(=O)O)[C@H](C)O |
| 12 | CC(=O)N[C@@H](Cc1ccccc1)C(=O)N[C@H](C(=O)N[C@@H](CC(C)C)C(=O)N[C@@H](CC(=O)O)C(=O)N[C@@H](C)C(=O)N[C@@H](CC(=O)O)C(=O)N[C@@H](Cc1ccccc1Cl)C(=O)O)[C@H](C)O |
| 26 | CC(=O)N[C@@H](Cc1ccccc1)C(=O)N[C@H](C(=O)N[C@@H](CC(C)C)C(=O)N[C@@H](CC(=O)O)C(=O)N[C@@H](C)C(=O)N[C@@H](CC(=O)O)C(=O)N[C@@H](Cc1ccccc1O)C(=O)O)[C@H](C)O |
| 0.8 | CC(C)C[C@H](NC(=O)[C@@H](NC(=O)[C@H](Cc1ccccc1)NC(=O)Cc1ccc([N+](=O)[O-])cc1)[C@H](C)O)C(=O)N[C@@H](CC(=O)O)C(=O)N[C@@H](C)C(=O)N[C@@H](CC(=O)O)C(=O)N[C@@H](Cc1ccccc1)C(=O)O |
| 1.4 | CC(C)C[C@H](NC(=O)[C@@H](NC(=O)[C@H](Cc1ccccc1)NC(=O)OCC1c2ccccc2-c2ccccc21)[C@H](C)O)C(=O)N[C@@H](CC(=O)O)C(=O)N[C@@H](C)C(=O)N[C@@H](CC(=O)O)C(=O)N[C@@H](Cc1ccccc1)C(=O)O |
